pIC50, pKi: −log10 of the molar value.
Legend:
Steryl-sulfatase [1] = target: T1, Steryl-sulfatase (Homo sapiens, UniProt P08842); assay: Inhibitory concentration against human steroid sulfatase expressed in CHO cells; type: cell-based
T1 sequence (P08842 whole entry): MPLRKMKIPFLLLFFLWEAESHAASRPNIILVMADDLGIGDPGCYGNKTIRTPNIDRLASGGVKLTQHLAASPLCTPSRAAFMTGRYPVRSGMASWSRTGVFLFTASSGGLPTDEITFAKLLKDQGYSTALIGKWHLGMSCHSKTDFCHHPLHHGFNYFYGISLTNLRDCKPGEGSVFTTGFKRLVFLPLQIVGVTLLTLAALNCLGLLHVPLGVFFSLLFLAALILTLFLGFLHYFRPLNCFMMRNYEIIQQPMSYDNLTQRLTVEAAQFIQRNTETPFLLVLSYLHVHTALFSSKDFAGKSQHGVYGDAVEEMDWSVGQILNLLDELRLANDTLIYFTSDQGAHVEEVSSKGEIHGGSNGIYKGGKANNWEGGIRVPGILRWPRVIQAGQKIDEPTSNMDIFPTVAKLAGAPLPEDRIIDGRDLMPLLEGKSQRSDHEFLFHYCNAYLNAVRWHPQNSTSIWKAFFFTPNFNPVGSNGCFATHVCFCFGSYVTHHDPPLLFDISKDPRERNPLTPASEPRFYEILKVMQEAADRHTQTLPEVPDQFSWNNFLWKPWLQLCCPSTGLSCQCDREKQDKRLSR
Method in brief: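 Intact recombinant CHO cells overexpressing STS, live-cell variant for reversible inhibitors; 4-methylumbelliferyl sulfate substrate at 0.5 mM, 4 h incubation with inhibitor; fluorimetric read-out of substrate cleavage, IC50 determined.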

Steryl-sulfatase [2] = target: T1, Steryl-sulfatase; assay: Inhibitory constant against human steroid sulfatase
Method in brief: (§1)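 Purified human STS (from recombinant CHO cells) at 37 °C; 4-methylumbelliferyl sulfate cleavage monitored fluorimetrically, substrate varied 0.05–2 mM at several inhibitor concentrations. Initial velocities from the linear phase (fluorescence units per min); Ki calculated from Hanes plots ([S]/v versus [S]).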

Steryl-sulfatase [3] = target: T1, Steryl-sulfatase; assay: Inhibitory concentration against human steroid sulfatase
Method in brief: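 Human STS purified to homogeneity from recombinant CHO cells; fluorimetric assay following cleavage of 4-methylumbelliferyl sulfate (fixed at 0.75 mM) at 37 °C, 1 h incubations with or without inhibitor. Initial velocity taken from the linear phase as fluorescence units per min; IC50 derived by a previously described method.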

Steryl-sulfatase [4] = target: T1, Steryl-sulfatase; assay: Inhibitory constant against human Steroid sulfatase; method in brief: as §1

SMILES | pIC50 (Steryl-sulfatase [1]) | pKi (Steryl-sulfatase [2]) | pIC50 (Steryl-sulfatase [3]) | pKi (Steryl-sulfatase [4])
CC(C)(C)OC(=O)N1CCC(C(=O)NS(=O)(=O)c2cc(Cl)cc(Cl)c2)CC1 | 5.90 |  |  | 
CC(C)(C)OC(=O)N1CCN(C(=O)NS(=O)(=O)c2ccc(Cl)cc2)CC1 | 4.92 | 4.84 | 5.44 | 
CC(C)(C)OC(=O)N1CCC(C(=O)NS(=O)(=O)c2cc(C(F)(F)F)cc(C(F)(F)F)c2)CC1 | 6.11 | 6.66 | 6.68 | 
CC(C)(C)OC(=O)N1CCC(C(=O)NS(=O)(=O)c2c(Cl)sc(Cl)c2Br)CC1 | 6.57 |  | 7.59 | 7.92
CC(C)(C)OC(=O)N1CCC(C(=O)NS(=O)(=O)c2ccc(Cl)cc2)CC1 | 5.01 | 4.79 | 5.07 | 
O=C(Cc1ccccc1)O[C@H]1C[C@H]2CC[C@@H](C1)N2C(=O)NS(=O)(=O)c1ccc(Cl)cc1 | 5.20 |  | 6.04 | 
CC(C)(C)OC(=O)N1CCC(C(=O)NS(=O)(=O)c2c(Cl)cccc2Cl)CC1 | 5.00 |  |  | 
